Screening data as filed in PubChem.
Cneo AK release: causes C. neoformans cell lysis | lysis activity, % at 15 µM | adenylate kinase release luminescence, 4 h; normalised: neutral wells 0, clomiphene wells 100 | actives 0.2% (n = 360,000);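 active = mean lysis activity across replicates of at least 80%, whatever share of replicates individually reach that level; inactive = mean lysis activity below 80%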
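Assay system: C. neoformans cells. Amount: yeast cell density of 5 × 10^6 cells/mL. Technique: AK luminescence. Buffer or medium: YPD. Times: static 4 h at 37 °C with compound, 1 h detection. Dosing: single-point compound dose. Read-out: lysis from increased AK signal.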
Ecoli rRNA inh: inhibits bacterial ribosomal RNA function over humanized ribosomes; GFP signal change (wild-type ribosome), % (concentration not given with the values); actives 1.6% (n = 350,000); E. coli WT GFP vs humanized-ribosome RFP mutants, fluorescence, 24 h; stronger effect = lower value; DMSO median 0, no signal -100;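 active = significant combined selectivity score with lowered wild-type GFP, culture density cut under 30%, mutant RFP and density less affected; inactive = any of these conditions unmet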
E-selectin induc: E-selectin induction on HUVECs. AID 686992. actives 0.37% (n = 260,000). activation, % at 7.58 µM. HUVEC E-selectin immunofluorescence imaging; normalized: neutral wells 0, TNF-alpha wells 100;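 active = mean E-selectin-positive cell signal at least 10% of the positive control, reached in at least 60% of replicates, without over 20% cell loss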
Target sequence (P16581 whole entry, looked up): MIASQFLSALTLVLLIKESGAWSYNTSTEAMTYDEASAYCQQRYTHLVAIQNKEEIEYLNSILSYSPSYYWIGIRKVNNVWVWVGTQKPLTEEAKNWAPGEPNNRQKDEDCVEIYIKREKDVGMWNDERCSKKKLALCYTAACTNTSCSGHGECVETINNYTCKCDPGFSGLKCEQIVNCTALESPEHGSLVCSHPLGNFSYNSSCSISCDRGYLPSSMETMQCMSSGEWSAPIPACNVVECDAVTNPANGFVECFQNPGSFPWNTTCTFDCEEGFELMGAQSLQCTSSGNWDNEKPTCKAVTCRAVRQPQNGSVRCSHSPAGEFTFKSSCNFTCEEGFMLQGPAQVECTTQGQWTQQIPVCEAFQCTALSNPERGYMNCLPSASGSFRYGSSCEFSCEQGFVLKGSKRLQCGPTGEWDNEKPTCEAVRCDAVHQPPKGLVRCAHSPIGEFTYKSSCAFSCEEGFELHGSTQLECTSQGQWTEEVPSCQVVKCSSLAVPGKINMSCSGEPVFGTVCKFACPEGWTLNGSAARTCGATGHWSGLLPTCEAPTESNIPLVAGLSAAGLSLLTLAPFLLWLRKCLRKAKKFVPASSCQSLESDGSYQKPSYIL
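System: HUVEC, human umbilical vein endothelial cells; quantity: 3,000 cells/well; buffer or medium: EGM-2 medium, gelatin-coated wells; dosing: single-point compound dose; detection: immunofluorescence imaging; evaluation: % PE-positive cells; benchmarks: TNF-alpha, DMSO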
DENV2 CPE rescue: protects cells from dengue virus 2 cytopathic effect. AID 651640. CPE inhibition, % at 9.99 µM. actives 1.7% (n = 350,000). DENV2-infected cells, cytopathic effect rescue, plate reader; in the data active = CPE inhibition above about 20%, passing the limit was not always enough; tested in BHK-21 cells;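 also: 0% = median of neutral control wells and 100% = median of positive control wells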
miR-122 sensor: miR-122 inhibition in Huh7 cells | Huh7 miR-122 Renilla luciferase sensor, 48 h; neutral wells = 0, positive control = 100 | activation (reporter increase), % at 12.5 µM | actives 0.3% (n = 340,000);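 active = mean replicate activation score at least 90 and every replicate individually at or above 90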;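 also: higher luciferase means less miR-122 activity so hits act as miR-122 inhibitors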
The depositor's hits bear a star; ? = inconclusive; · = no result shown; [ ] = dose if it differs, or a comment. Compounds with a hit are over-represented: about 3.1% of the library has one in this group of screens.

SMILES	Cneo AK release	Ecoli rRNA inh	E-selectin induc	DENV2 CPE rescue	miR-122 sensor
C[C@H](CO)N1C[C@H](C)[C@H](CN(C)S(=O)(=O)c2cccs2)Oc2ccc(NC(=O)CCC(F)(F)F)cc2C1=O	-2	-1	0	4	0[16.7 µM]
Cc1ccc(C(=O)NC(=S)Nc2ccc(CN3CCCCC3)cc2)c(C)c1	·	-5	26*	5	-10
CC(C)NC(=O)N1CCCCN2[C@H](CO)[C@@H](c3ccc(C#CC4CC4)cc3)[C@H]2C1	1	3	0	39*	-1[16.7 µM]
O=C(NCCN1C(=O)C2C3C=CC(C3)C2C1=O)Nc1cccnc1 (stereo not drawn)	-4	8	0	29*	-2
COc1ccc2c3c(n(C)c2c1)[C@@H](CO)N(S(C)(=O)=O)CC31CN(C(=O)c2ccccn2)C1	·	-2	0	34*	·
CN(C)CCN(C(=O)C1CCN(S(=O)(=O)c2cccs2)CC1)c1nc2c(F)cccc2s1	0	11	0	-5	-1
Cc1noc(C)c1NC(=O)N(C)C[C@@H]1Oc2ccc(NC(=O)NC(C)C)cc2CC(=O)N([C@H](C)CO)C[C@H]1C	102*	2	·	4	11[16.7 µM]
COCCN(Cc1ccccc1)C(=O)c1cc(-c2ccc(OC)c(OC)c2)nc2ccccc12	-1	-31*	0	-3	·
Cc1nnn(C23CC4CC(CC(CC(=O)Nc5ccc(C)c(C)c5)(C4)C2)C3)n1	-2	-19*	·	-4	-6
COc1ccc2c3c([nH]c2c1)[C@H](CO)N(C(=O)Nc1ccc(F)cc1)CC31CN(S(=O)(=O)c2cccs2)C1	·	-3	·	·	·
COc1cccc(Cl)c1NC(=O)N1CCN(c2ccnc3cc(Cl)ccc23)CC1	·	-32*	0	-3	·
CCn1c2c(n(C(C)=O)c1=O)C[C@@H](c1ccccc1)[C@@H](C)[C@@H](C(=O)N1CCCC1)C2	·	10	0	50*	·
Cc1ccc([C@@H]2[C@@H]3C(=O)N(c4ccccc4)C(=O)[C@@H]3[C@]3(C)C(=O)N(Cc4ccccc4)CC(=O)N23)o1	4	0	0	-17	-5
Cc1ccc([C@H]2C(C(=O)O)=C[C@@H](C(C)(C)C)N2S(=O)(=O)c2ccc(C)cc2)cc1	1	-10	1	?	1
OC[C@H]1CC[C@@H]2O[C@H](CCc3ccc(-c4ccccc4)cc3)[C@@H](n3cc(C4CC4)nn3)C[C@@H]2O1	·	·	·	53*	·
C[C@@H]1CCCCO[C@H](CN(C)C(=O)Nc2ccccc2)[C@H](C)CN([C@H](C)CO)C(=O)c2cc(NC(=O)c3ccccc3)ccc2O1	5	-3	·	12	-2[16.7 µM]
CC12CCC(=O)N1C(C(=O)Nc1nc(-c3ccccc3)cs1)CS2 (stereo not drawn)	·	0	0	29*	·
O=C(COC(=O)c1c2c(nc3ccccc13)CCN(Cc1ccccc1)C2)Nc1c(F)cccc1F	-1	2	0	0	175*
CN1c2ccc(-c3ccccc3)cc2[C@@H]2[C@@H](CCN2S(=O)(=O)c2ccccc2F)[C@H]1CO	-3	-5	0	-7	-1[16.7 µM]
COc1ccc(Cc2nnc(NC(=O)c3ccccc3Cl)s2)cc1OC	-6	-2	·	41*	0
COc1cccc(-c2ccc(C3[C@H]4CNC[C@@H]3N4Cc3cccnc3)cc2)c1 (stereo partly drawn)	·	7	1	28*	·
C[C@@H](NC(=O)C[C@@H]1C[C@@H]2c3cc(NS(C)(=O)=O)ccc3O[C@@H]2[C@@H](CO)O1)c1ccccc1	55	-1	1	12	-2[16.7 µM]
CC(=O)c1cccc(CN2CCC(CO)(CCCc3ccccc3)CC2)c1	·	5	0	3	17
O=C(Nc1cccc(S(=O)(=O)N2CCCCCC2)c1)c1ccc2ccccc2n1	-1	-9	·	22*	9
Cc1ccc(N(CC(=O)NC2CCCCC2C)S(=O)(=O)c2c(C)noc2C)cc1 (stereo not drawn)	1	4	·	19	-4
SMILES	Cneo AK release	Ecoli rRNA inh	E-selectin induc	DENV2 CPE rescue	miR-122 sensor
C[C@@H]1CCCCO[C@@H](CN(C)C(=O)Nc2ccc3c(c2)OCO3)[C@H](C)CN([C@H](C)CO)C(=O)c2cc(N(C)C)ccc2O1	·	-6	0	·	-8[16.7 µM]
CC(C)n1c2ccccc2c2cc([N+](=O)[O-])ccc21	·	5	0	-2	·
COc1cccc(CN(C)C(=O)CN2C(=O)NC3(CCCc4ccccc43)C2=O)c1 (stereo not drawn)	-1	-1	-1	73*	-6
O=C(COc1ccc(Cl)cc1)Nc1ncc([N+](=O)[O-])s1	·	-24*	-4	3	·
CCCCN1C2CCCC1CC(NC(=O)c1cccc(OC)c1)C2 (stereo not drawn)	0	8	·	9	4
O=C(c1ccc2nccnc2c1)N1CCN(c2cccc(C(F)(F)F)c2)CC1	0	-11	·	-1	·
CC(C)c1[nH]nc2c1C(c1ccc(F)cc1)N(Cc1ccccc1)C2=O (stereo not drawn)	·	-54	0	2	·
CNC[C@H]1Oc2ncc(C#CC3CCCCC3)cc2C(=O)N([C@@H](C)CO)C[C@H]1C	-1	5	0	-8	0[16.7 µM]
CN1CCCN(c2cc(-c3ccc4ccccc4c3)nc3ccnn23)CC1	0	11	150*	4	-3
COc1ccc2c(c1)C(C)=CC(C)(C)N2S(=O)(=O)c1ccc(Br)cc1	·	-5	·	-4	114*
Cc1ccc(F)cc1S(=O)(=O)N[C@H]1CCN(Cc2ccc(OC(C)C)cc2)C1	1	·	·	29*	·
Cc1cccc(Nc2c(F)c(F)c(F)c(F)c2C(=O)O)c1	·	-30*	·	4	·
Cc1ccc(S(=O)(=O)Oc2cccc(/C=N/n3cnnc3)c2)cc1	·	-2	·	·	·
COc1ccc(S(=O)(=O)N[C@@H]2C=C[C@H](CC(=O)N3CCC(Cc4ccccc4)CC3)O[C@@H]2CO)cc1	3	-7	0	-3	·
CCOc1ccc(N(CC(=O)NC2CCCC(C)C2C)S(=O)(=O)c2c(C)noc2C)cc1 (stereo not drawn)	0	3	·	26*	·
COc1ccc2c3c([nH]c2c1)[C@@H](CO)N(C(=O)c1cnccn1)CC31CN(S(C)(=O)=O)C1	·	-1	0	-1	·
CCC(=O)Nc1ccc2c(c1)C(=O)N(C)C[C@@H](OC)[C@@H](C)CN(C(=O)NC(C)C)[C@@H](C)CO2	2	-1	0	19	-4[16.7 µM]
